Results on one compound are retold here after ChEMBL document CHEMBL4834402, “Discovery of TAK-981, a First-in-Class Inhibitor of SUMO-Activating Enzyme for the Treatment of Cancer” (J Med Chem, 2021).

The source made the active and inactive calls.

In data set [1] the target is T1, NEDD8 activating enzyme (Homo sapiens, UniProt Q8TBC4).
T1 sequence (Q8TBC4 whole entry): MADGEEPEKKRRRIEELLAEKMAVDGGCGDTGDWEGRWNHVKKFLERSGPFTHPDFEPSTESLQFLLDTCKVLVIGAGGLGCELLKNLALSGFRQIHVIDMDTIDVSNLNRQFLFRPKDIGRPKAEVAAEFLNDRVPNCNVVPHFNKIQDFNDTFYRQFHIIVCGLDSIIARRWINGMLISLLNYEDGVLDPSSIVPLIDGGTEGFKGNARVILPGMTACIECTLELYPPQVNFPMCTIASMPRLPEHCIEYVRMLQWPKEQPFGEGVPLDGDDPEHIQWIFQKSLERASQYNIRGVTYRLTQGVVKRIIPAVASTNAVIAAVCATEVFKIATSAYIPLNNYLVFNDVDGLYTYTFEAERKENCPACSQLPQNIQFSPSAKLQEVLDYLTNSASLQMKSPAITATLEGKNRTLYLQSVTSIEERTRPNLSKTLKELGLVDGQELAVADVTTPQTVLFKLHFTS
T1 sequence (Q13564 whole entry): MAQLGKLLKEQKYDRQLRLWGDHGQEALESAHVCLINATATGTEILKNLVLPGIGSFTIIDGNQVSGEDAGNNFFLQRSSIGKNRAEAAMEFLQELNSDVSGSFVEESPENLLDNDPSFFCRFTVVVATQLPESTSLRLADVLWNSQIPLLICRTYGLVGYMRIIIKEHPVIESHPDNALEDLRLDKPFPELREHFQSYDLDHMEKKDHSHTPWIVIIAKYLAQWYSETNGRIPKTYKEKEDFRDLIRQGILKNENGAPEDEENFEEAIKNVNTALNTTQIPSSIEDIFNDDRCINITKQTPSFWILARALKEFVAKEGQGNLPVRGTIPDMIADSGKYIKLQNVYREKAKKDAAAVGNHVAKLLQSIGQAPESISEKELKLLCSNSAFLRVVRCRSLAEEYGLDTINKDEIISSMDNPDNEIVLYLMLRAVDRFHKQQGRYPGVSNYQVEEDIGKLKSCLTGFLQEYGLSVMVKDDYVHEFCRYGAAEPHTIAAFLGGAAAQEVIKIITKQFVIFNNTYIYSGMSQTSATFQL
The data set can be described thus: Inhibition of recombinant NAE (unknown origin) in presence of ATP at Km concentration by HTRF assay. The data set is classed as protein-complex assay. (In TR-FRET formats the signal depends on donor and acceptor labels being close together.)

The subject of data set [2] is HCT-116. The data set can be described thus: Antitumor activity against human HCT-116 cells xenografted in Ncr/nude mouse assessed as tumor growth inhibition at 50 mg/kg, iv administered thrice per week for 21 days and measured twice weekly. The class given is functional, organism-based. The note with it: time 21.0 day. In short, it runs like this: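 Female Ncr/nude mice carrying HCT-116 tumors (~200 mm3) were randomized, n = 8/group, with treatment from Day 1. Schedules were QD x21 (Days 1–21) or QD x3/week (three consecutive dosing days, four off). Tumor volume was measured twice weekly.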

Data set [3] in a line: AUC in rat plasma at 10 mg/kg, po. The data set is classed as ADME, organism-based. Details: dose 10 mg/kg.
The nature of data set [4]: AUC in rat plasma at 1 mg/kg, iv. The data set is classed as ADME, organism-based. Details: dose 1 mg/kg.
Data set [5] is described as follows: AUC in rat blood at 1 mg/kg, iv. Details: dose 1 mg/kg. The class given is ADME, organism-based.
For data set [6], the system named is OCI-Ly10. Briefly: Cytotoxicity against human OCI-LY10 cells assessed as reduction in cell viability after 72 hrs by CellTiter-Glo luminescent assay. The data set is classed as functional, cell-based. The note with it: OCI-Ly10, 72 h. In general terms: Cellular ATP, detected with luciferase, serves as a proxy for viable cell number.
Data set [7] can be described thus: Volume of distribution at steady state in rat blood at 1 mg/kg, iv. The class given is ADME, organism-based. The note with it: read-out: Vdss.
The target of data set [8] is T2, SUMO-activating enzyme (Homo sapiens) (UniProt Q9UBE0+Q9UBT2). The data set can be described thus: Inhibition of SAE in human OCI-Ly10 cells xenografted in NCr nude mouse assessed as reduction in SUMO2/3 protein conjugates at 25 mg/kg, iv and measured up to 24 hrs by immunohistochemistry analysis. The class given is organism-based. Particulars: HCT-116, time hrs <=24. A general note: In xenograft studies the graft and the host belong to different species.

Data set [9] deals with T2, SUMO-activating enzyme (Homo sapiens). The data set can be described thus: Inhibition of SAE in human OCI-Ly10 cells xenografted in CB17 SCID mouse assessed as improvement in SUMO-inhibitor adduct durability at 25 mg/kg, iv and measured up to 48 hrs by mass spectrometry. The data set is classed as organism-based. Particulars: time hrs <=48.
The subject of data set [10] is HCT-116. Briefly: Cytotoxicity against human HCT116 cells assessed as reduction in cell viability after 72 hrs by CellTiter-Glo luminescent assay. The class given is functional, cell-based. Particulars: HCT-116, 72 h.
Data set [11] in a line: Clearance in rat plasma at 1 mg/kg, iv. The data set is classed as ADME, organism-based. The note with it: in vivo.
The target of data set [12] is T3, SUMO-activating enzyme (Homo sapiens, UniProt Q9UBT2). The data set can be described thus: Inhibition of SAE in human HCT116 cells assessed as reduction in redistribution of SUMO2/3 proteins from nucleus to cytosol incubated for 4 hrs by immunofluorescence assay. The data set is classed as cell-based, HCT-116. The essentials: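 HCT-116 cells exposed to compound across a concentration range for 4 h, then stained with anti-SUMO2/3 monoclonal antibody. Automated imaging scored the nuclear (inner) to cytoplasmic (outer) SUMO2/3 ratio. IC50 taken from the dose response.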
T3 sequence (Q9UBE0 whole entry): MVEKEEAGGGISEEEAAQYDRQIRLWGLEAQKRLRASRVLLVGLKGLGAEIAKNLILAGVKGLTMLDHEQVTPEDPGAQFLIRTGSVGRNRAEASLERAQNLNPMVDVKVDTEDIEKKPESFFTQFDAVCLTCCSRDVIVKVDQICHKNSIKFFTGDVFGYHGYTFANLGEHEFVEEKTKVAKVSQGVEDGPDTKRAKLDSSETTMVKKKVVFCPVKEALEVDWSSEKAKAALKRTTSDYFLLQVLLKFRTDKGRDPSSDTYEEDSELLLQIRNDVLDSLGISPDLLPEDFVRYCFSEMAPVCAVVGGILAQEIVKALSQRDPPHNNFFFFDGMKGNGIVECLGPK
T3 sequence (Q9UBT2 whole entry): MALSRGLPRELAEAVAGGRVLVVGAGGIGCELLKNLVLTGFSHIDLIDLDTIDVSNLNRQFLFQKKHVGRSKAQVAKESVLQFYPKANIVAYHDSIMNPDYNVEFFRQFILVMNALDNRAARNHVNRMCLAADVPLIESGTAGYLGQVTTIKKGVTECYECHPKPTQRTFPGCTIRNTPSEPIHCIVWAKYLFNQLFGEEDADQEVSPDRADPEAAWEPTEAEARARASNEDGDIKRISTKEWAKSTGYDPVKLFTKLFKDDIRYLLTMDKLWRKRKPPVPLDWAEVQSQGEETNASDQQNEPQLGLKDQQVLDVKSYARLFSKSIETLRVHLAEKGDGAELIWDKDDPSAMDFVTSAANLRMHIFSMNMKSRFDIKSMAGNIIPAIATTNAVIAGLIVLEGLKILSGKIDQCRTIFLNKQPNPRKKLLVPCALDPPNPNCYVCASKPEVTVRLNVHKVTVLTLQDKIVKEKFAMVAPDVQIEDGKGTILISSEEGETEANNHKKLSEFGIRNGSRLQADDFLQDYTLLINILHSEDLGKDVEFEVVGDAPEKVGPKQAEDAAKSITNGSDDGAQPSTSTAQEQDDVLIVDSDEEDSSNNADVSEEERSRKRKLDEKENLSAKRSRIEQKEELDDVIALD

The target in data set [13] is T2, SUMO-activating enzyme (Homo sapiens). The data set can be described thus: Inhibition of SAE in human HCT116 cells xenografted in NCr nude mouse assessed as reduction in SUMO2/3 protein conjugates at 50 mg/kg, iv and measured up to 16 hrs by immunohistochemistry analysis. The class given is organism-based. Particulars: HCT-116. In short, it runs like this:
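HCT-116 tumors in female Ncr nude mice, n = 3 per time point, after a single IV dose at t = 0. SUMO2/3 conjugation in tumors measured by IHC at 2, 4, 8 and 16 h. Read-out is nuclei staining positive for SUMO2/3 conjugates over total nuclei, normalized to vehicle-treated animals (time = 0 h), expressed as percent inhibition.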

The nature of data set [14]: AUC in rat blood at 10 mg/kg, po. Details: dose 10 mg/kg. The class given is ADME, organism-based.
Data set [15] deals with T3, SUMO-activating enzyme. Briefly: Inhibition of recombinant SAE (unknown origin) assessed as reduction in transfer of SUMO1 to UBC9 using SUMO1 as a substrate in presence of ATP at Km concentration by HTRF assay. The data set is classed as protein-complex assay. The essentials: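 HTRF transthiolation assay measuring transfer of SUMO1 to UBC9, the E2 for SAE.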
Data set [16] in a line: Half life in rat plasma at 1 mg/kg, iv. The data set is classed as ADME, organism-based.
Data set [17] can be described thus: Oral bioavailability in rat plasma at 10 mg/kg. The class given is ADME, organism-based.
A short description of data set [18]: Dissociation constant , pKa of the compound. The class given is physicochemical.
The target in data set [19] is T2, SUMO-activating enzyme (Homo sapiens). The data set can be described thus: Inhibition of SAE in human HCT116 cells xenografted in NCr nude mouse assessed as improvement in SUMO-inhibitor adduct durability at 50 mg/kg, iv and measured up to 16 hrs by mass spectrometry. The class given is organism-based. Particulars: HCT-116. In short, it runs like this:
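Single IV dose at t = 0 to female Ncr nude mice bearing HCT-116 tumors, n = 3 per time point. Tumors harvested 2, 4, 8 and 16 h post-injection. Read-out is the adduct/SAE ratio: quantity of SUMO-compound adduct over quantity of total SAE enzyme, both measured by mass spectrometry. Values are averaged per time point.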

A short description of data set [20]: Inhibition of recombinant UAE (unknown origin) in presence of ATP at Km concentration by HTRF assay. Details: species or system Homo sapiens.
The nature of data set [21]: Apparent permeability across apical to basolateral side in human Caco2 cells. The class given is ADME, cell-based. Particulars: Caco-2.
Data set [22] addresses Carbonic anhydrase 2 (Homo sapiens, UniProt P00918). The data set can be described thus: Inhibition of recombinant human CA2 expressed in Escherichia coli using fluorescein diacetate as substrate at […] by fluorometric esterase assay.
A short description of data set [23]: Lipophilicity, logD of compound at pH 7.4. The class given is physicochemical. The note with it: buffer.

Regarding `Cc1sc(C(=O)c2cncnc2N[C@@H]2C[C@H](COS(N)(=O)=O)[C@@H](O)C2)cc1[C@@H]1NCCc2ccc(Cl)cc21`, the IC50 – broadly, the concentration that inhibits the measured activity by half – was 960 nM in data set [1]; 15 nM in [12]; 1 nM in data set [15]; > 1000 nM in [20]; 20 nM in data set [22]. Besides, the outcome in [2] was Active. Besides, the area under the curve (AUC) (in general, the area under the concentration-time curve, a measure of exposure) in [3] was determined as 0.3 µM·h; in data set [4], 0.5 µM·h; in data set [5], 31.2 µM·h; in data set [14], 32 µM·h. For the same compound, the EC50 (commonly the midpoint of the concentration-response curve) in [6] was determined as 4 nM; in data set [10] it was 63 nM. Moreover, the Vd in data set [7] was determined as 0.2 L/kg. Also, the inhibition entry in [8], in data set [9], in [13] and in [19] was “Active” throughout. The clearance – broadly, the rate of elimination divided by the concentration – in data set [11] worked out at 61.7 mL/min/kg. Moreover, the half-life – broadly, the time needed for the level to fall by half in the phase considered – in data set [16] is 2.1 h. Also, the bioavailability (in general, dose-corrected exposure relative to a reference, in per cent) in data set [17] turned out to be 7.3%. In data set [18], the pKa (usually the pH at which an ionisable group is half protonated) is 3.6. In addition, in [21], the apparent permeability from apical to basolateral (Papp A→B) (usually the apparent permeability from the apical to the basolateral side of a cell layer) stood at 0.3 ×10⁻⁶ cm/s. Moreover, the pH-dependent lipophilicity (logD) – broadly, the decadic logarithm of the distribution of all forms, ionised or not, between an organic phase and buffer at a given pH – in data set [23] came out at 2.1.
